Assay results: ChEMBL document CHEMBL4619819, “Toward the Target: Tilorone, Quinacrine, and Pyronaridine Bind to Ebola Virus Glycoprotein” (ACS Med Chem Lett, 2020); call rule not given here
pIC50, pKd: −log10 of the molar value.

Tests used:
[1] = Binding affinity to Ebola virus glycoprotein assessed as dissociation constant incubated for 20 to 30 mins by microscale thermophoresis; set-up: species or system Ebolavirus; details: for pKd: read-out: Kd
Summary of the method: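 EBOV glycoprotein amine-labelled with RED-NHS dye, 2.5 nM final in 10 mM MES pH 5.0, 150 mM NaCl, 170 mM sodium malonate pH 5.2, plus 0.05% Tween 20 and 10 mM BME. 16-point 2-fold series from 250 μM to 7.629 nM, 2.5% DMSO final. Incubated 20–30 min. MST run at 20% excitation, high power, 23.0 °C, in quadruplicate. Kd from mass-action fit of Fnorm, with aggregated or outlier traces removed.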

[2] = test system: Ebolavirus; assay: Antiviral activity against Ebolavirus infected in human HeLa cells assessed as reduction in viral replication incubated for 48 hrs by luminescence based assay; type: functional, organism-based; details: Orthoebolavirus

| SMILES | pKd [1] | pIC50 [2] | Kd [1] |
| --- | --- | --- | --- |
| CN(C)CCOc1ccc(/C(=C(/CCCl)c2ccccc2)c2ccccc2)cc1 [TOREMIFENE] | 4.61 |  |  |
| COc1ccc2nc3cc(Cl)ccc3c(Nc3cc(CN4CCCC4)c(O)c(CN4CCCC4)c3)c2n1 [PYRONARIDINE] | 5.13 | 5.89 to 6.09 |  |
| C[C@H]1[C@H](OC(=O)CCC(=O)O)O[C@@H]2O[C@@]3(C)CC[C@H]4[C@H](C)CC[C@@H]1[C@@]24OO3 [ARTESUNATE] |  |  | Not Active |
| NC(=O)c1nc(F)cnc1O [FAVIPIRAVIR] |  |  | Not Active |
| CCN(CC)CCOc1ccc2c(c1)C(=O)c1cc(OCCN(CC)CC)ccc1-2 [TILORONE] | 6.14 | 5.83 to 5.94 |  |
| CCN(CC)CCCC(C)Nc1c2ccc(Cl)cc2nc2ccc(OC)cc12 (centres undefined) [QUINACRINE] | 5.12 | 5.83 to 5.98 |  |
